The EternaBench riboswitch data

Experiments:
[1] = system: MS2 coat protein; test: apparent Kd, MS2 coat protein; higher = weaker binding; RNA-MaP array; tryptophan 2.4 mM where present
Method in brief: (§1)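 Designs on Illumina sequencing-chip clusters, transcribed by stalled E. coli RNA polymerase, were exposed to SNAP-549-labelled MS2 coat protein in doubling steps from 0.7 or 1.5 nM up to 3 µM, without and then with constant ligand. The buffer held 100 mM Tris-HCl pH 7.5, 80 mM KCl, 4 mM MgCl2, BSA, DTT, yeast tRNA and Tween-20. Apparent Kd values are medians of filtered per-cluster binding-curve fits to green signal normalised to red-channel RNA signal and control-cluster median Fmax.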

[2] = system: MS2 coat protein; test: apparent Kd, MS2 coat protein; higher = weaker binding; RNA-MaP array; theophylline 2 mM where present
Method in brief: as §1

[3] = designed as: OFF switch for tryptophan, no ligand
[4] = ligand present: tryptophan, designed as: OFF switch for tryptophan
[5] = designed as: ON switch for tryptophan, no ligand
[6] = ligand present: tryptophan, designed as: ON switch for tryptophan
[7] = designed as: OFF switch for theophylline, no ligand
[8] = ligand present: theophylline, designed as: OFF switch for theophylline
[9] = designed as: ON switch for theophylline, no ligand
[10] = ligand present: theophylline, designed as: ON switch for theophylline

Sequence | apparent Kd [2, 7] | apparent Kd [2, 8] | apparent Kd [2, 9] | apparent Kd [2, 10] | other results
AGUAUUGGAAACAGUACUAGUGAUCCGGUCCGAGGACCGGUACGGCCGCCACUCGAAUUAAAUAAACAUGAGGAUCACCCAUGUA | – | – | – | – | apparent Kd [1, 3]: 0.0168 µM; apparent Kd [1, 4]: 0.0461 µM
AAUAACAUGAGGAUCACCCAUGUAAGUAAACGAGGACCGGUACGGCCGCCACUCGAAUAAAUAAAGUACCGGUAAGAUCCAUAGA | – | – | – | – | apparent Kd [1, 5]: 0.0213 µM; apparent Kd [1, 6]: 0.0239 µM
ACAUGUUGGUGGUAUCUACGAAGGCGGAAACGAGGACCGGUACGGCCGCCACUCGGCGACAUGAGGAUCACCCAUGUGGUUAAGA | – | – | – | – | apparent Kd [1, 3]: 0.072 µM; apparent Kd [1, 4]: 0.0464 µM
CUACAUUUGUAGAAACCGGUCACCAUUAUUCGAGGACCGGUACGGCCGCCACUCGUAUCAUGUGAUACAUGAGGAUCACCCAUGU | – | – | – | – | apparent Kd [1, 5]: 0.0288 µM; apparent Kd [1, 6]: 0.0285 µM
GAUCAAAGAUCACAUGAGGAUCACCCAUGUCGAGGACCGGUACGGCCGCCACUCGCGGCGGUGAAAAUAGAUACAAAGUAUCUAU | – | – | – | – | apparent Kd [1, 3]: 0.0776 µM; apparent Kd [1, 4]: 0.347 µM
CACAGUGCGAAAUUGAAUUCGCACGAUCCUCGAGGACCGGUACGGCCGCCACUCGCGCGGGUCGUACAUGAGGAUCACCCAUGUC | – | – | – | – | apparent Kd [1, 5]: 0.257 µM; apparent Kd [1, 6]: 0.368 µM
GAAACGUAGGUGGAGCGGUGAAAUGGCGAUACCAGCGUGGAAACACGCCCUUGGCAGCGUUAGAACAUGAGGAUCACCCAUGUUU | 0.0253 µM | 0.112 µM | – | – | –
UUAGAUAUGACAGAUACCAGCGUGUUGUUGAACAUGAGGAUCACCCAUGUAGUGAUCGAGCGCCCUUGGCAGCUGGUGUGUUUGG | – | – | 0.161 µM | 0.181 µM | –
UAAAACAUGAGGAUCACCCAUGUAAUUGAUACCAGAGUGAUGAUCCUCCCUUGGCAGCAAAACGCUGAUUGAUUACAAUCAGCGA | – | – | 0.0543 µM | 0.207 µM | –
ACAUGAGGAUCACCCAUGUUCCUCGCCGAUACCAGUGAAGAAGAACGCCCUUGGCAGCGGAAAGAGUAUUUUGGAGAUGAGGUAC | 0.0801 µM | 0.129 µM | – | – | –
AAUAACAUGAGGAUCACCCAUGUAAAAGAUACCAGAGUGAUGAUCCUCCCUUGGCAGCUUAAACGCUAUUGAUUACAAUAGCGAA | – | – | 0.0415 µM | 0.144 µM | –
AGCGACAUGCGUGAUACCAGCUACAUGAGGAUCACCCAUGUACGUCAGAAAUGACUGUGUAGCCCUUGGCAGCAUAAUGCAUGUC | 0.0409 µM | 0.0705 µM | – | – | –
AGCGACAUGCGUGAUACCAGCUACAUGAGGAUCACCCAUGUGAGUAGGAAACUACUGUGUAGCCCUUGGCAGCACAGUGCAUGUC | 0.0105 µM | 0.0637 µM | – | – | –
AGACAUGUAAGAUAAAUGACUUAUACAGAUACCAGACUGUCUAAUGUCCCUUGGCAGCUGCAUAACAUGAGGAUCACCCAUGUAA | 0.028 µM | 0.0261 µM | – | – | –
UUGCAUAUCUUGGAUACCAGCACAUGAGGAUCACCCAUGUCCGCGGGAUAGCUCCAGAUGUGCCCUUGGCAGCCACAUGCACUUG | 0.0102 µM | 0.0264 µM | – | – | –
UCACAUGAGGAUCACCCAUGUACAGGCGAUACCAGCCGUACAUUGGGCCCUUGGCAGCGCACCGAGACCUUUUAAAGCACUUCGG | – | – | 0.0351 µM | 0.121 µM | –
GCACCAGGUACGGAUACCAGCUGCCACAGUUACAUGAGGAUCACCCAUGUGAUAAAGUGUAGCCCUUGGCAGCUGUACCUGGUGC | – | – | 0.114 µM | 0.0143 µM | –
AUGUUUGUGUGAGAUACCAGUGAGGCCACAUGAGGAUCACCCAUGUCCCUCACUCCGGCCCACCCUUGGCAGCUCUUAUAGAAAA | 0.01 µM | 0.0596 µM | – | – | –
UGACGAUACCUGGAUACCAGCGACAUGAGGAUCACCCAUGUAUGAGGAUCAGCCAUGUUAUGCCCUUGGCAGCCACGAAAGUCUU | 0.0457 µM | 0.171 µM | – | – | –
UCGUGUAAAACGGAUACCAGUGAGAAGGAUACAUGAGGAUCACCCAUGUGAGUUGAUCCACACCCUUGGCAGCUGUAUAUAUCUA | – | – | 0.118 µM | 0.706 µM | –
ACCGCAGGUCCUGAUACCAGAGACAUGAGGAUCACCCAUGUCCGAUCGUCCUGCCUCAGGCUCCCUUGGCAGCAGGGCUUGUCCU | 0.0143 µM | 0.0271 µM | – | – | –
UCCUCCUCCGCAAGGAGGAGGAGUUGCGAUACCAGCACGGUAACGUGCCCUUGGCAGCGCACAUGAGGAUCACCCAUGUCAUGUU | 0.0176 µM | 0.0223 µM | – | – | –
GAGCUGAUGUAGGGUGGAUAUCCUUGAGAUACCAGUACAGAAAUGUACCCUUGGCAGCUCUUCCUUACAUGAGGAUCACCCAUGU | 0.0187 µM | 0.0231 µM | – | – | –

Sequence | apparent Kd [2, 7] | apparent Kd [2, 8] | apparent Kd [2, 9] | apparent Kd [2, 10] | other results
ACGUCCGGGUUAAUCGUGGGCAUGGUCGAUACCAGUAUUUUAAUCUACCCUUGGCAGCGACAUGAGGAUCACCCAUGUGCGAUGA | 0.017 µM | 0.0355 µM | – | – | –
UAAAACAUGAGGAUCACCCAUGUAAAAGAUACCAGAGUGAUGAUCCUCCCUUGGCAGCUUAACGCUGAUUGAUUACAAUCAGCGA | – | – | 0.0939 µM | 0.18 µM | –
UGUAACAUGAGGAUCACCCAUGUGAGUGAUACCAGACUAGUGUUGGUCCCUUGGCAGCACGCUGGACGAAUGUGUAGUCUAUGCG | – | – | 0.0783 µM | 0.0837 µM | –
GCACCAGGUACGGAUACCAGCUGCUCGAGAUACAUGAGGAUCACCCAUGUGACCUGGUUUAGCCCUUGGCAGCUGUACCUGGUGC | – | – | 0.0158 µM | 0.00998 µM | –
ACAUGAGGAUCACCCAUGUAAUGGCACGAUACCAGCUGAUCCCGUGGCCCUUGGCAGCGUCCGGUGUGGUCCGCCGGGUUGGAGC | – | – | 0.021 µM | 0.0393 µM | –
CAUACUUUAUCCUAUGAGCCUAUUUGUGAUACCAGCAUCUAAAUUUGCCCUUGGCAGCACUUACAUGAGGAUCACCCAUGUUUUA | – | – | 0.0267 µM | 0.0407 µM | –
AUCCUCAAGAAUGAUACCAGACCAAACAUGAGGAUCACCCAUGUAUCAGGCAAUUGUUACGUCCCUUGGCAGCAUGUAAGCCGAC | – | – | 0.0549 µM | 0.0602 µM | –
ACACCGAAAGGUGCAUUUUCCUUUUCAGAUACCAGACUUUACGUUGUCCCUUGGCAGCUGUAUCACAUGAGGAUCACCCAUGUUG | – | – | 0.0164 µM | 0.0176 µM | –
AUAAGUAAUGUUACGUGUUUUAUUACAGAUACCAGACUAUACGUUGUCCCUUGGCAGCUGAAUUACAUGAGGAUCACCCAUGUUG | 0.0151 µM | 0.0173 µM | – | – | –
GAUGAUAUUGCAGAUACCAGACACAUGAGGAUCACCCAUGUCUCUGUGAUGUAGGAUUGUGUCCCUUGGCAGCUGCGAUAUCAUC | 0.229 µM | 0.0914 µM | – | – | –
GAACAUGAGGAUCACCCAUGUGAGAAUGAUACCAGUAGAAGAAGAUGCCCUUGGCAGCGUGCGUGAGGAUCACCCAUGUAGGAGG | 0.0242 µM | 0.0279 µM | – | – | –
UCAUAUUAGUGAGAUGUAAGGUAUCAUGAUACCAGUAGAUAAUUAUACCCUUGGCAGCAUAACAUGAGGAUCACCCAUGUACAUG | 0.0256 µM | 0.0233 µM | – | – | –
AGCCGAAACCUUGAUACCAGAUCAUGCUGCACAUGAGGAUCACCCAUGUCGUUAAACAUGGUCCCUUGGCAGCAAGUUAGGAUCU | – | – | 0.0764 µM | 0.0239 µM | –
AAAUAAAUAACUGAUACCAGUGGACUGACAUGAGGAUCACCCAUGUUGGGUUUUGUUGUCCACCCUUGGCAGCGGGCAUAUAAAA | 0.0248 µM | 0.0669 µM | – | – | –
CAUUAUGUAACUGAUACCAGUGUACUGACAUGAGGAUCACCCAUGUUGGGUUUUGUUGUACACCCUUGGCAGCAGAAUCAUAAUG | 0.0635 µM | – | – | – | –
ACUAACUAUAGUGAUACCAGACGUACAUGAGGAUCACCCAUGUUACAUUCUUGGUUAAAAGUCCCUUGGCAGCACGAUAAGUUCG | 0.00974 µM | 0.0095 µM | – | – | –
ACAUGAGGAUCACCCAUGUGGCGUCUUGAUACCAGACGAGAAGUAGUCCCUUGGCAGCAAAUACAUGAGGAUCACCCAUGUAGGA | 0.0239 µM | 0.0371 µM | – | – | –
AAUAACAUGAGGAUCACCCAUGUAAAAGAUACCAGAGUGAUGAUCCUCCCUUGGCAGCUUAACGCUGAUUGGAAACAAUCAGCGA | – | – | 0.147 µM | 0.225 µM | –
GGCUGUUGCUCUUUGAAGCGGCAGCGUGAUACCAGAUGUAAGAGCGUCCCUUGGCAGCACGUUUACAUGAGGAUCACCCAUGUCA | – | – | 0.211 µM | 0.0728 µM | –
CACUUCAUGUGAGAUACCAGUGCCUUACAUGAGGAUCACCCAUGUCGUAAUGUGGAGAAGCACCCUUGGCAGCUCGCUUCGAGUG | – | – | 0.0839 µM | 0.0717 µM | –
AAACAUUGCUCAGAUACCAGACAUGAGGAUCACCCAUGUACCAAGGUACCCGAAAGGAAUGUCCCUUGGCAGCUGAGCAAUGAAA | 0.0101 µM | 0.0274 µM | – | – | –
AACCGAGGCUAUCCUCUCCGACUAUGUGAUACCAGAAUAAUUUUAUUCCCUUGGCAGCAUGACAUGAGGAUCACCCAUGUCUCUU | – | – | 0.0158 µM | 0.0207 µM | –
